# Experimental data: ChEMBL document CHEMBL3232876, “Novel R-(+)-limonene-based thiosemicarbazones and their antitumor activity against human tumor cell lines” (Eur J Med Chem, 2014)
# Key:
# [1] = Growth inhibition of human NCI-ADR-RES cells after 48 hrs by sulforhodamine B assay; format: functional
# Summary of the method: (§1)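 Tumour lines from NCI and Vero from the Rio de Janeiro Cell Bank, grown in RPMI 1640 with 5% fetal bovine serum, with penicillin:streptomycin added to experimental cultures. Each compound was tested at four 10-fold dilutions; sulforhodamine B staining at time zero and 48 h. Proliferation was calculated against T0 and drug-free controls, and GI50 came from sigmoidal regression of the concentration-response curves. Representative experiment in triplicate.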
# K562 = assay: Growth inhibition of human K562 cells after 48 hrs by sulforhodamine B assay; format: functional; conditions: K562, 48 h; summary of the method: as §1
# [2] = Growth inhibition of human OVCAR3 cells after 48 hrs by sulforhodamine B assay; format: functional; conditions: OVCAR-3, 48 h; summary of the method: as §1
# NCI-H460 = assay: Growth inhibition of human NCI-H460 cells after 48 hrs by sulforhodamine B assay; format: functional; conditions: NCI-H460, 48 h; summary of the method: as §1
# [3] = (§2) Growth inhibition of African green monkey Vero cells after 48 hrs by sulforhodamine B assay; format: cell-based; conditions: chlorocebus sabaeus, Vero cells; summary of the method: as §1
# 786-0 = assay: Growth inhibition of human 786-0 cells after 48 hrs by sulforhodamine B assay; format: functional; conditions: 786-0, 48 h; summary of the method: as §1
# HT-29 = assay: Growth inhibition of human HT-29 cells after 48 hrs by sulforhodamine B assay; format: functional; conditions: HT-29, 48 h; summary of the method: as §1
# U-251 = assay: Growth inhibition of human U251 cells after 48 hrs by sulforhodamine B assay; format: functional; conditions: U-251, 48 h; summary of the method: as §1
# MCF7 = assay: Growth inhibition of human MCF7 cells after 48 hrs by sulforhodamine B assay; format: functional; conditions: MCF7, 48 h; summary of the method: as §1
# [4] = Growth inhibition of human UACC62 cells after 48 hrs by sulforhodamine B assay; format: functional; conditions: UACC-62, 48 h; summary of the method: as §1
# PC-3 = assay: Growth inhibition of human PC3 cells after 48 hrs by sulforhodamine B assay; format: functional; conditions: PC-3, 48 h; summary of the method: as §1
# Vero = assay: as §2; format: cell-based; conditions: chlorocebus sabaeus, vero, 48 h; summary of the method: as §1
GI50 (K562),GI50 (NCI-H460),GI50 (786-0),GI50 (HT-29),GI50 (U-251),GI50 (MCF7),GI50 (PC-3),Compound,GI50 [1],TGI [1],TGI (K562),GI50 [2],TGI [2],TGI (NCI-H460),GI50 at 48 h [3],TGI (786-0),TGI (HT-29),TGI (U-251),TGI (MCF7),TGI (PC-3),TGI (Vero),other results
0.1 µM,0.1 µM,0.02 µM,0.001 µM,0.003 µM,0.005 µM,< 0.1 µM,CC(=O)O[C@H]1C(=O)[C@@]2(C)[C@H]([C@H](OC(=O)c3ccccc3)[C@]3(O)C[C@H](OC(=O)[C@H](O)[C@@H](NC(=O)c4ccccc4)c4ccccc4)C(C)=C1C3(C)C)[C@]1(OC(C)=O)CO[C@@H]1C[C@@H]2O [PACLITAXEL],0.04 µM,0.4 µM,0.1 µM,0.2 µM,< 0.03 µM,0.08 µM,0.03 µM,0.8 µM,< 0.03 µM,0.1 µM,0.4 µM,< 0.03 µM,,GI50 [4]: 0.01 µM; TGI [4]: 0.5 µM
83.4 µM,50.8 µM,21.7 µM,29.9 µM,7 µM,8 µM,62.6 µM,CC1=CC[C@H](C(C)(C)NC(=S)N/N=C(\C)c2ccc([N+](=O)[O-])cc2)CC1,9.9 µM,> 100 µM,> 100 µM,7.7 µM,29.3 µM,83.7 µM,67.1 µM,> 100 µM,> 100 µM,29.3 µM,77.5 µM,> 100 µM,> 100 µM,GI50 [4]: 7.2 µM; TGI [4]: 46.8 µM
0.3 µM,7.8 µM,74.9 µM,13.6 µM,69.5 µM,18.3 µM,0.05 µM,CC1=CC[C@H](C(C)(C)NC(=S)N/N=C/c2ccc(Cl)cc2)CC1,65.2 µM,97.4 µM,16.9 µM,8.6 µM,26.4 µM,21.1 µM,70 µM,> 100 µM,70.5 µM,> 100 µM,> 100 µM,1.7 µM,> 100 µM,GI50 [4]: 11.2 µM; TGI [4]: > 100 µM
0.1 µM,13.5 µM,11.7 µM,7.2 µM,9.7 µM,9.3 µM,13.5 µM,CC1=CC[C@H](C(C)(C)NC(=S)N/N=C/c2ccco2)CC1,9.8 µM,14.1 µM,> 100 µM,10.8 µM,13.8 µM,10.8 µM,5.1 µM,9.8 µM,26.9 µM,81.5 µM,53.7 µM,27.2 µM,14.7 µM,GI50 [4]: 10.7 µM; TGI [4]: 14.1 µM
5.6 µM,64.5 µM,85.5 µM,71.3 µM,80.6 µM,11 µM,0.05 µM,CC1=CC[C@H](C(C)(C)NC(=S)N/N=C/c2ccccc2Cl)CC1,75 µM,> 100 µM,66.2 µM,15.1 µM,83.6 µM,81 µM,74.6 µM,> 100 µM,> 100 µM,> 100 µM,98.3 µM,0.7 µM,> 100 µM,GI50 [4]: 19.3 µM; TGI [4]: 98 µM
23.4 µM,18 µM,20.8 µM,27.5 µM,0.08 µM,3.9 µM,2.8 µM,CC1=CC[C@H](C(C)(C)NC(=S)N/N=C/c2ccc[nH]2)CC1,78 µM,> 100 µM,> 100 µM,33.5 µM,> 100 µM,57.5 µM,20.5 µM,> 100 µM,> 100 µM,3.9 µM,11.5 µM,> 100 µM,> 100 µM,GI50 [4]: 14.8 µM; TGI [4]: 49.9 µM
> 100 µM,> 100 µM,> 100 µM,> 100 µM,> 100 µM,> 100 µM,< 0.04 µM,CC1=CC[C@H](C(C)(C)NC(=S)N/N=C/c2ccc(F)cc2)CC1,> 100 µM,> 100 µM,> 100 µM,> 100 µM,> 100 µM,> 100 µM,> 100 µM,> 100 µM,> 100 µM,> 100 µM,> 100 µM,< 0.9 µM,> 100 µM,GI50 [4]: > 100 µM; TGI [4]: > 100 µM
5.4 µM,1.4 µM,9.2 µM,7.9 µM,7.9 µM,8 µM,0.6 µM,CC1=CC[C@H](C(C)(C)NC(=S)N/N=C/c2cccc(Cl)c2)CC1,67.5 µM,> 100 µM,> 100 µM,13.6 µM,80.5 µM,21.4 µM,14.8 µM,26.9 µM,53 µM,35.8 µM,61 µM,6.6 µM,> 100 µM,GI50 [4]: 9 µM; TGI [4]: 39.8 µM
> 100 µM,42 µM,> 100 µM,60.1 µM,0.2 µM,0.9 µM,44.5 µM,CC1=CC[C@H](C(C)(C)NC(=S)NN)CC1,39.3 µM,> 100 µM,> 100 µM,41.9 µM,> 100 µM,> 100 µM,49.5 µM,> 100 µM,> 100 µM,10.1 µM,46.7 µM,> 100 µM,> 100 µM,
> 100 µM,> 100 µM,> 100 µM,> 100 µM,> 100 µM,> 100 µM,0.6 µM,CC1=CC[C@H](C(C)(C)NC(=S)N/N=C/c2ccc(O)cc2)CC1,82.1 µM,> 100 µM,> 100 µM,> 100 µM,> 100 µM,> 100 µM,> 100 µM,> 100 µM,> 100 µM,> 100 µM,> 100 µM,53.8 µM,> 100 µM,GI50 [4]: > 100 µM; TGI [4]: > 100 µM
17.6 µM,10.8 µM,11.5 µM,17.8 µM,13.5 µM,4.8 µM,17.8 µM,CC1=CC[C@H](C(C)(C)NC(=S)N/N=C/c2cccs2)CC1,13.6 µM,41 µM,> 100 µM,13.1 µM,35.1 µM,20.8 µM,10.1 µM,26.7 µM,57.8 µM,27.4 µM,11.5 µM,62.8 µM,13.4 µM,GI50 [4]: 2.6 µM; TGI [4]: 19 µM
45.6 µM,> 100 µM,> 100 µM,0.6 µM,> 100 µM,> 100 µM,9.5 µM,CC1=CC[C@H](C(C)(C)NC(=S)N/N=C/c2cccc([N+](=O)[O-])c2)CC1,> 100 µM,> 100 µM,> 100 µM,> 100 µM,> 100 µM,> 100 µM,> 100 µM,> 100 µM,21.9 µM,> 100 µM,> 100 µM,88 µM,> 100 µM,GI50 [4]: > 100 µM; TGI [4]: > 100 µM
54 µM,90.6 µM,> 100 µM,18.7 µM,43.4 µM,5 µM,83.6 µM,COc1ccc(/C(C)=N/NC(=S)NC(C)(C)[C@H]2CC=C(C)CC2)cc1,> 100 µM,> 100 µM,> 100 µM,74.9 µM,> 100 µM,> 100 µM,> 100 µM,> 100 µM,> 100 µM,> 100 µM,> 100 µM,> 100 µM,> 100 µM,GI50 [4]: 95.3 µM; TGI [4]: > 100 µM
23.9 µM,> 100 µM,> 100 µM,> 100 µM,> 100 µM,> 100 µM,> 100 µM,C=C(C)[C@H]1CC=C(C)CC1 [D-LIMONENE],> 100 µM,> 100 µM,> 100 µM,> 100 µM,> 100 µM,> 100 µM,> 100 µM,> 100 µM,> 100 µM,> 100 µM,> 100 µM,> 100 µM,> 100 µM,
4 µM,> 100 µM,> 100 µM,> 100 µM,29.1 µM,57.6 µM,> 100 µM,CC1=CC[C@H](C(C)(C)N=C=S)CC1,> 100 µM,> 100 µM,> 100 µM,> 100 µM,> 100 µM,> 100 µM,> 100 µM,> 100 µM,> 100 µM,> 100 µM,> 100 µM,> 100 µM,> 100 µM,
